Assay results as given in ChEMBL document CHEMBL4311975, “Exploration of the antibiotic potentiating activity of indolglyoxylpolyamines” (Eur J Med Chem, 2019).
In brackets after ≈: the same amount, converted by molar mass.

Experiments:
[1] = tested on: Acinetobacter baumannii; assay: Antibacterial activity against Acinetobacter baumannii AYE assessed as growth inhibition; assay type: functional
[2] = tested on: Pseudomonas aeruginosa; assay: Antibacterial activity against Pseudomonas aeruginosa ATCC 27853 assessed as growth inhibition incubated for 18 hrs by broth dilution method; assay type: functional; details: ATCC 27853, 18 h
Method in brief: (§1)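 Broth microdilution following CA-SFM recommendations. Inoculum was 10^5 CFU in Mueller-Hinton broth with two-fold serial drug dilutions. Plates were incubated 18 h at 37 °C. MIC was the lowest concentration giving complete inhibition of visible growth. Values are means, n = 3.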

[3] = tested on: Escherichia coli; assay: Antibacterial activity against Escherichia coli ATCC 25922 assessed as growth inhibition incubated for 18 hrs by broth dilution method; assay type: functional; details: ATCC 25922, 18 h; method in brief: as §1
[4] = tested on: Klebsiella pneumoniae; assay: Antibacterial activity against Klebsiella pneumoniae ATCC 13443 assessed as growth inhibition; assay type: functional
[5] = tested on: Staphylococcus aureus; assay: Antibacterial activity against Staphylococcus aureus ATCC 25923 assessed as growth inhibition incubated for 18 hrs by broth dilution method; assay type: functional; details: ATCC 25923, 18 h; method in brief: as §1
[6] = tested on: Staphylococcus intermedius; assay: Antibacterial activity against Staphylococcus intermedius 1051997 assessed as growth inhibition incubated for 18 hrs by broth dilution method; assay type: functional; details: Staphylococcus intermedius, 1051997, 18 h; method in brief: as §1
[7] = tested on: Klebsiella pneumoniae; assay: Antibacterial activity against Klebsiella pneumoniae ATCC 700603 assessed as growth inhibition incubated for 18 hrs by resazurin dye based assay; assay type: functional; details: Klebsiella pneumoniae, 700603, 18 h
Method in brief: (§2)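 Overnight cultures were diluted 40-fold in MHB and grown 1.5–2 h at 37 °C to mid-log phase. Cells were added at 5×10^5 CFU/mL final to two-fold compound dilutions (0.008–32 μg/mL final), in duplicate, for 18 h at 37 °C. Resazurin (0.001% final) was added for 2 h and MIC read by eye. Means, n = 2.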

[8] = tested on: Acinetobacter baumannii; assay: Antibacterial activity against Acinetobacter baumannii ATCC 19606 assessed as growth inhibition incubated for 18 hrs by resazurin dye based assay; assay type: functional; details: ATCC 19606 = CIP 70.34 = JCM 6841, 18 h; method in brief: as §2
[9] = tested on: Candida albicans; assay: Antifungal activity against Candida albicans ATCC 90028 assessed as growth inhibition incubated for 36 hrs by resazurin dye based assay; assay type: functional; details: ATCC 90028, 36 h
Method in brief: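 Yeast was grown 3 days on YPD agar at 30 °C. Colonies were suspended and diluted in YNB broth to 2.5×10^3 CFU/mL, then added to two-fold compound dilutions (0.008–32 μg/mL final), in duplicate. Plates stood 36 h at 35 °C without shaking. Means, n = 2.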

[10] = tested on: Cryptococcus neoformans; assay: Antifungal activity against Cryptococcus neoformans ATCC 208821 assessed as growth inhibition incubated for 36 hrs by resazurin dye based assay; assay type: functional; details: ATCC 208821, 36 h
Method in brief: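 Cryptococcus was grown 3 days on YPD agar at 30 °C, suspended, and diluted in YNB broth to 2.5×10^3 CFU/mL. Cells were exposed to 0.008–32 μg/mL compound (final), in duplicate, for 36 h at 35 °C without shaking. Resazurin (0.006% final) was added for a further 3 h. MIC was read from absorbance at OD570–600. Means, n = 2.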

[11] = tested on: Pseudomonas aeruginosa; assay: Potentiation of doxycycline-induced antibacterial activity against Pseudomonas aeruginosa ATCC 27853 assessed as concentration required to restore 2 ug/ml doxycycline activity measured after 18 hrs; assay type: functional
Method in brief: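 Inoculum was 5×10^5 CFU in MHB with two-fold serial dilutions of adjuvant plus fixed doxycycline at 2 μg/mL. […] Repeated independently in triplicate.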

[12] = tested on: L6; assay: Cytotoxicity against rat L6 cells measured after 72 hrs by alamar blue assay; assay type: cell-based; details: L6, 72 h
Method in brief: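 Rat L6 myoblasts, 4×10^4/well in RPMI 1640 with L-glutamine and 10% FBS, received seven 3-fold dilutions (90 to 0.123 μg/mL) for 72 h. Alamar Blue was added for 2 h and fluorescence read at ex 536/em 588 nm. Podophyllotoxin served as reference. Means, n = 2.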

[13] = Cytotoxicity against human HEK293 cells measured after 20 hrs by resazurin dye based fluorescence assay; assay type: cell-based
Method in brief: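 HEK293 cells, 5,000/well in DMEM with 10% FBS, were exposed to compound for 20 h at 37 °C, 5% CO2. Resazurin (100 μM final) was added for 3 h, then fluorescence read at ex 560/em 590. Signal was normalised to tamoxifen (74 μg/mL, 0%) and untreated growth (100%), and CC50 came from dose-response fitting. Top dose 32 μg/mL. Means, n = 2.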

[14] = Hemolytic activity against Sprague-Dawley rat RBC assessed as release of hemoglobin at 50 uM incubated for 1 hr relative to control; assay type: ADME, cell-based, Erythrocyte; details: red blood cells (erythrocytes), read-out: Activity
Method in brief: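 Fresh Sprague-Dawley rat erythrocytes were washed in saline and resuspended at 2% v/v. Cells were incubated with compound in DMSO/PBS for 1 h at 37 °C, then centrifuged at 200 g, and supernatant absorbance read at 540 nm. Results were normalised to DMSO/PBS (0%) and 0.1% Triton X-100 (100%). Single-point testing used 50 μM; HC50 came from 10-point curves. Means of three experiments.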

MIC [2] [µM] | MIC [3] [µM] | MIC [5] [µM] | MIC [6] [µM] | MIC [7] [µM] | MIC [8] [µM] | MIC [9] [µM] | MIC [10] [µM] | SMILES | MIC [1] [µM] | MIC [4] [µM] | Activity [11] [µM] | IC50 [12] [µM] | CC50 at 20 h [13] [µM] | hemolysis at 1 h, 50 µM [14] [%]
90 (≈ 40 µg/mL) | 25 (≈ 11.1 µg/mL) | – | – | – | – | – | – | C[C@H]1c2cccc(O)c2C(=O)C2=C(O)[C@]3(O)C(=O)C(C(N)=O)=C(O)[C@@H](N(C)C)[C@@H]3[C@@H](O)[C@@H]21 [DOXYCYCLINE] | 12.5 (≈ 5.56 µg/mL) | 25 (≈ 11.1 µg/mL) | – | – | – | –
> 200 | > 200 | 100 | > 200 | > 38.9 | > 38.9 | > 38.9 | 38.9 | N#Cc1ccc2[nH]cc(C(=O)C(=O)NCCCNCCCCNCCCNC(=O)C(=O)c3c[nH]c4ccc(C#N)cc34)c2c1.O=C(O)C(F)(F)F.O=C(O)C(F)(F)F | – | – | 50 | 37.1 | > 38.9 | 0
100 | 50 | 6.25 | 3.12 | 38.1 | 38.1 | 38.1 | 4.8 | O=C(NCCCNCCCCNCCCNC(=O)C(=O)c1c[nH]c2cc(Cl)ccc12)C(=O)c1c[nH]c2cc(Cl)ccc12.O=C(O)C(F)(F)F.O=C(O)C(F)(F)F | – | – | 6.25 | 33.2 | 19.1 | 11.6
> 200 | > 200 | 100 (≈ 60.5 µg/mL) | 50 (≈ 30.2 µg/mL) | > 38.4 | > 38.4 | > 38.4 | 19.2 (≈ 11.6 µg/mL) | COc1ccc2[nH]cc(C(=O)C(=O)NCCCNCCCCNCCCNC(=O)C(=O)c3c[nH]c4ccc(OC)cc34)c2c1 | – | – | 12.5 | 56 | > 38.4 | 0

SMILES | MIC [2] [µM] | MIC [3] [µM] | MIC [5] [µM] | MIC [6] [µM] | MIC [7] [µM] | MIC [8] [µM] | MIC [9] [µM] | MIC [10] [µM] | MIC [1] [µM] | MIC [4] [µM] | Activity [11] [µM] | IC50 [12] [µM] | CC50 at 20 h [13] [µM] | hemolysis at 1 h, 50 µM [14] [%]
CCn1cc(C(=O)O)c(=O)c2ccc(C)nc21 [NALIDIXIC ACID] | > 200 | > 200 | – | – | – | – | – | – | > 200 | 100 (≈ 23.2 µg/mL) | – | – | – | –
